Reference: ChEMBL document CHEMBL1141800, “Xenia diterpenoids from the formosan soft coral Xenia blumi” (2005)
Converted amounts (≈) assume the structure as drawn.

Legend:
P388 = assay: Cytotoxicity against mouse P388 cells; format: functional; conditions: read-out: ED50 (the source's name)
Summary of the method: (§1)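 In vitro cytotoxicity assay against cultured HT-29 (human colon adenocarcinoma) and P-388 (mouse lymphocytic leukemia) cells; P-388 line was supplied by an outside academic lab. Potency is reported as ED50 in μg/mL.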

HT-29 = assay: Cytotoxicity against human HT-29 cells; format: functional; conditions: read-out: ED50 (the source's name); summary of the method: as §1

SMILES | EC50 (P388) | EC50 (HT-29)
COC(=O)[C@@H]1[C@@H](/C(=C\C=C\C(C)(C)O)COC(C)=O)CC[C@@]2(C)C[C@]1(O)CC[C@H]2O | > 20 µg/mL | > 20 µg/mL
C=C1CC[C@@H]2O[C@@]2(C)CC[C@@H]2/C(=C\C=C\C(C)(C)O)C(=O)OC[C@@H]12 | 6.9 µg/mL (≈ 20.8 µM) | 8.6 µg/mL (≈ 25.9 µM)
C=C1CC[C@@](C)(C=O)CC[C@@H]2/C(=C\C=C\C(C)(C)O)COC(=O)[C@@H]12 | 3.3 µg/mL (≈ 9.93 µM) | 4.6 µg/mL (≈ 13.8 µM)
C=C1CC/C=C(\C)CC[C@@H]2/C(=C/C=C/C(C)(C)O)C(=O)OC[C@@H]12 | > 20 µg/mL | 8.7 µg/mL (≈ 27.5 µM)
C=C1CC(=O)/C=C(/C)CC[C@@H]2/C(=C/C=C/C(C)(C)O)C(=O)OC[C@@H]12 | 0.2 µg/mL (≈ 0.605 µM) | 0.5 µg/mL (≈ 1.51 µM)
C=C1CC[C@@H]2O[C@@]2(C)CC[C@@H]2C([C@@H](OC(C)=O)[C@H](C=C(C)C)OC(C)=O)=CO[C@H](OC(C)=O)[C@@H]12 | > 20 µg/mL | > 20 µg/mL
C=C1CC[C@@H]2O[C@@]2(C)CC[C@@H]2/C(=C/C=C/C(C)(C)O)C(=O)OC[C@@H]12 | 4.7 µg/mL (≈ 14.1 µM) | 5.6 µg/mL (≈ 16.8 µM)
C=C1CC[C@H](O)C(=C)CC[C@@H]2/C(=C\C=C\C(C)(C)O)COC(=O)[C@@H]12 | 3.7 µg/mL (≈ 11.1 µM) | 4.9 µg/mL (≈ 14.7 µM)
